To fix the notation:
B1: tRNA (parent)
chain: GUUCCGUUGGCGUAAUGGUAACGCGUCUCCCUCCUAAGGAGAAGACUGCGGGUUCGAGUCCCGUACGGAACG

Fewer inactive variants are shown than the library holds.

The variants in the data set derive from B1. Kind of data set: yeast fitness relative to wild type (ratio to wild type); higher = fitter; tRNA-Arg(CCU), competitive growth, 37 C, YPD. The gist of the method: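 Gene amplicons from the start population and from each of six end populations were read by 100-nucleotide paired-end sequencing. Those end populations came from pooled Saccharomyces cerevisiae strains carrying tRNA-Arg(CCU) gene variants at the native locus, competed in YPD at 37°C for 24 hours. Fitness relative to wild type was worked out from changes in genotype frequencies. Genotypes needed ≥ 100 starting reads, and estimates < 0.5 were set to 0.5.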
GUUCCCUUGGCGUAAUAGUAACGCGUCUCCCUCCUUAGGAGAAGAAUGCGGGUUCGAGUCCCGUAAGGAACG: the yeast fitness worked out at 0.512. Under GUUCCCUUGGCGUAAUGGUAACGCGUCUCCCUCCUAUGGAGAAGACUGUGGGUUCGAGUCCCGUACGGUACG stands 0.585; under GUUCCCUUGGCGUAAUGGUAACGCGUCUCCCUCCUAAGGAGAAGACUGCGGGUUCGAGUGCCGUUCGGAACG, not above 0.5; under GUUCCCUUGGCGUAAUGGUAACGCGUCUCCCUCCUAAGGAGAAGAGUGCGGGUUCGGGUCCUGUAUGGAACG, not above 0.5. Under GUUCCCUUGGCGUAAUGGUAACGCGUCUCCCUCCUAAGGAGAAGACUGCGGGUUCGAGUCCCGUUCGGAACG stands 0.917; under GUUCCCUUGGCGUAAUGGUAAGGCGUCUCCCUCCUAUGGAGAGGACUGCGGGUUCGAGUCCGGUACGGAACG, 0.509. As to GUUCCCUUGGGGUAGUGGUAACGCGUCUCCCUCCUAAGGAGAAGACUGCGGGUUCGAGUCCCGUACGCAACG, the yeast fitness was determined as 0.503. With GUUCCCUUGGAGUAAUGGUAAUGCGUCUCCCUCCUAAGGAGAAGACUGCGGGUUCGAGUCCCGUACGGAACG the figure was 0.573; with GUUCCCUUGGCGUAAUGGUAACGCGUCUCCCUCCUAAGGAGAAGACUGCGAGUUCGAAUCCCGUACGGAACG, 0.652; with GUUCCCUUGGCGUAAUGGUAACGCGUCUCCCUCCUAAGGAGAAGACUGCCGGUUCGAGUCCGGUAUGGAACG, 0.673. With GUUCCCUUGGCGUAAUGGUAACCAGUCUCCCUCCUAAGGAGAAGACUGCGGAUUUGAGUCCCGUACGGAACG the figure was not above 0.5. Regarding GUUCCCUUGGCGUAAUGGUAAAGCGUCUCCCUCCUAAGGAAAACACUGUGGGUUCGAGUCCCGUACGGAACG, the yeast fitness was not above 0.5.

With GUUCCCUUGGCGUAAUGGUAACGCGUCUCCCUCCUAAGGAGAAGACUGCGGGUUCGUGUCCCGUACGGAACG, the yeast fitness came out at 0.663.

As to GUUCCCUUGGCGUAAUGGUAAAGCGUCUCCCUCCUAAGGAGAAGACUGCGGGUUCGUGUCCCGUACGGAACG, the yeast fitness was not above 0.5.

On to GUUCCCUUGGCGUAAUGGUAAGGCGUCUCCCUCCUAAGGAGAAGACUGCGGGUUCGAGUCCCGUACGGAACG, for which the yeast fitness is 0.761. Under GUUCCCUUGGCGUAAUGGUAACGCGUCUCCCUCCUAAGCAGAAGACUGCGGAAUCGAGUCCCGUACGGAACG stands not above 0.5; under GUUCCCUUGGCGUAAUGGUAACGCGUCUGCCUCCCAAGGAGAAGACUGCGGGUUCGGGUCCCGUACGGAACG, not above 0.5; under GUUCCCUUGGCGUAAUGGUAACGCGUCUCCCUCCUAAGGAGAAGGCUGCGGGUUCGAAUCCCGUACGGAACG, 0.607. With GUUCCCUUGGGGUAAUGGUAGCGCGUCUGCCUCCUAAGGCGAAGACUGCGGGUUCGAGUCCCGUACGGAACG the figure was not above 0.5. Under GUUCCCUUGGCGUAAUGGUAAUGCGUCUCACUCCUAAGGAGAAGACUGUGGCUUCGAGUCCCGUACGGAACG stands 0.683; under GUUCCCUUGGAGUAAUGGUAACGCGUCUCCCUCCUAAGGAGAUGACUCCGGGUUCGAGUCCCGUACGGAACG, not above 0.5; under GUUCCCUUGGCGUAAUGGUAACGCGUCUCCCUCCUAAGGAGCAGACUGUGGGUUUGAGUCCCGUACGGAACG, 0.578. For GUUCCCUUGGCGUAAUGGUAACGAGUCUCCCUCCUAAGGAGAAGAGUGCGGGUUCGAGUCCCGUACGGAACG, the yeast fitness came out at 0.59. Under GUUCCCUUGGCGUAAUGGUAACGCGUCUCCCUCCUAAGGAGAAGCCUGCGGGUUCGAGUCCCGUACGGAACG stands 0.614; under GUUCCCUUGGCGUAAUGGUAACGCGUCUCCCUUCUAAGGAGAAGACUGCGGAUUCGAGUCCCGUACGGAACG, not above 0.5. Under GUUCCCUUGGCGUAAUGGUAACGCGUCUCCCUCCUAAGAAGAAGACUGCGGGUUCGAGUCCCGUACGGAACG stands 0.86. With GUUCCCUUGGCGUAAUGGUAACGCGUCUCCCUCCUAAGGAGCAGACUGUGGGUUCGAGUCCCGUAAGGAACG the figure was not above 0.5; with GUUCCCUUGGCGUAAUGGUAACGCGUCUCCCUCCUAAGGAGAAGACUGCGGGUUCGAGUCCAGUACGGAACG, 0.798. GUUCCCUUGGCGUAAUGGUAACGCGUCUCCCUCCUAAGGGGAAGACUGCGGGUUCGAGUCCCGUACGGAACG: the yeast fitness stood at 0.767.

On to GUUCCCUUGGCGUAAUGGUAACGUGUCUCCCUCCUAAGGAGAAGACUGUGGGUUCCAGUCCCGUACGGAACG, for which the yeast fitness was 0.52. On to GUUCCCUUGGCGUAAUGGUAAUGGGUUUAUGUCCUAAGGAGAAGACUGCGGGUUCGAAUCCCGUACGGAACG, for which the yeast fitness is not above 0.5. With GUUCCCUUGGCGUAAUGGUAACGCGUCUCCCUCUUAAGGAGAGGACUACGGGUUCGGGUCCCGUACGGAACG the figure was not above 0.5; with GUUCCCUUGCCGUAAUGGUAACGCGUCUCCCUCCUAAGGAGAAGACUGCGGGUUCGAGUCCCGUACGGCACG, 0.589. With GUUCCCUUGGCGUAAUGGUAACGCGUCUCCCUCCUAAGGAGGAGACUGCGGGUUCGAGUCCCGUACGGAUCG the figure was 0.548; with GUUCCCUUGGCGUAAUGGUAACGCGUCUCCCUCCUAAGGCGAAGCCUGCGGGUUCGAGUCCCGUACGGAACG, not above 0.5.

Consider GUUCCCUUGGUGUAAUGGUACCGCGUCUCCCUCCUAAGGAGAAGACUGCGGGUUCGAGUCCCGUACGGAACG, for which the yeast fitness came to 0.671. With GUUCCCUUGGCGUAAUGGUAACGCGUCUCCCUCGUAAGGAGAAGACUGCGGGUUCGAGUCCCGUACGGAACG the figure was 0.717; with GUUCCCUUGGCGUAAUGGUAAAGCGUCACCCUCCUAAGGAGAAGACUGCGGGGUCGAGUCCCGUACGGAACG, not above 0.5; with GUUCCCUUGGCGUAAUGGUAACGCGUCUCCCUCCUAGGGAGAAGACUGCGGGUUCGAGUUCCGUGCGGAACG, not above 0.5. Under GUUCCCUUGGCGUAAUGGUAACGCGUCUCCCUCCUAAGGAGAAGACUGCGGGUUCGAGUUCCGUACGGAACG stands 0.712; under GUUCCCUUGGCGUAAUGGUAACGUGUCUCCCUCCUAACGGGAAGACUGCGGGUUCGAGUCCCGUACGGAACG, not above 0.5.

Take GUUCCCUUGGCGUAAUGGUAACGCGUCUCCCUCCUAAGGAGAAGACUGCGGCUUCGAGUCCCGUACGGAACG: the yeast fitness is 0.653. Regarding GUUCCCUUGGCGUAAUGGUAACGCGUCUCCCUCCUAAGGAGAAGACUGCGGAUUCGAGUCCCGUACGGAACG, the yeast fitness was determined as 0.683.

With GUUCCCUUGGGGUAAUGGUAACGCGUUUCCCUCCUAAGGAGGAGACUGCGGGUUCGAGUCCCGUACGGAACG, the yeast fitness is not above 0.5. For GUUCCCUUGGCGUAAUGGUAACGCGUCUCCCUCCUAAGGAGAAGACUCCGGGUUCGAGUCCCGUACGGAACG, the yeast fitness amounted to 0.837. Under GUUCCCUUGGCGUAAUGGUAACGCGUCUCCCUCCUAAGGAGAAGAGUGCGGGUUCGAGUCCUGUAUGGAACG stands 0.533; under GUUCCCUUGGCGUAAUGGUAACACGUCUCCCUCCUAAGGAGAAGACUGCGGGUUCGAGUCCCGUACGGAUCG, not above 0.5; under GUUCCCUUGGGGUACUGGUAACGCCUGUCGCUCCUAACGAGAAGACUGCGGGUUCGAGUCCCGUACGGAGCG, not above 0.5. Take GUUCCCUUGGGGUAAUGGUAACGCGUCUCCCUUCUAAGGAGAAGACUGCGGGUUCGAGUCCCGUACGGAACG: the yeast fitness was not above 0.5.

In the case of GUUCCCUUGGCGUAAUGGUAACGCGUCUCCCUCCUAAGGGGAAGACUGCGGGUUCGAGUUUCGUACGGAACG, the yeast fitness was 0.513. With GUUCCCUUGGCGUAAUGGUAACGCGUCUCCAUCCUAAGGAGAAGACUGCGGGUUCGAGUCCCGUGUGGAACG the figure was 0.594; with GUUCCCUUGGCGUAAUGGUAACGCGUCUCCCUCCUAAGGACAAGACUGCGGGUUCGAGUCCUGUACGGAACG, not above 0.5; with GUUCCCUUGGCGUAAUGGUAACGCGUCUCCCUCCUAAGCAGAAGACUGCGAGUUCGAGUCCCGUACGGAACG, 0.741. With GUUCCCUUGGCGUAAUGGUAACGCGUCUCCGUGCUAAGGAGAAGACCGCGAGUUCGAGUCCCGUAUGGAACG the figure was not above 0.5.

Take GUUCCCUUGGUGUAGUGGUAUCGCGUCUCGCUCCUAAGGAGAAAACUGCGGAUUCGAGUCCCGUACGGAACG: the yeast fitness amounted to 0.791. With GUUCCCUUGGCGUAAUGGUAAUGGGUUUAUGUCCUAAGGAGAAGACUGCGGGUUCGAGUCCCGUACGGACCG the figure was not above 0.5. With GUUCCCUUGGCGUAAUGGUAACGCGUCUCACUCCUAAGGAGAAGGCUGCGGGUUGGUGUCCGGCACGGAACG the figure was not above 0.5; with GUUCCCUUGGCGUAAUGGUAACACGUCUCCCUCGUAAGGAGAAGACUGCGGGUUCGAGUCCCGUACGGAACG, not above 0.5; with GUUCCCUUGGCAUAAUGGUAACGGGUCUCCCUCCUAAGGAGAAGACUGCGGGUUCGACUCCCGUACGGAACG, not above 0.5. GUUCCCUUGGCAUAAUGGUAACGCGUCUCCCUCCUAAGGAGAAGACUGCGCGUUCGAGUCCCGUAUGGAACG: the yeast fitness was not above 0.5. Under GUUCCCUUGGUGUAAUGGUCACGCGUCUCCCUCCUAAGGAGAAGACUGCGGGUUCGAGUCCCGUACGGAACG stands not above 0.5; under GUUCCCUUGGCGUAAUCGUAACGCGUCUCCCUCUUAAGGAGAAGAAUGCGGGUUCGAGUCCCGAACGGAACG, 0.597. Under GUUCCCUUGGCGUAAUGGUAACGCGUCUCCCUCCUAAGGAGCUGACUGCGGGUUCGAGUCCCGUACGGAACG stands not above 0.5; under GUUCCCUUGGCGUAAUAGUAACGCGUCUCUCUCCUAAGGAGCAGACUGCGGCUUCGAGUCCCAUUCGGAACG, not above 0.5.

For the variant GUUCCCUUGGCGUAAUGGUAACGCGUCUCCCUCCUAAGGAGAAGACUGCGGGUUCGAGUCGCGUACGAAACG, the yeast fitness is not above 0.5. Take GUUCCCUUGGUGUAAUGGUAACGCGUGUCCCUCCUAAGGACAAGACUGCGGGUUCGAGUCACGUACGGAACG: the yeast fitness was not above 0.5.

Turning to GUUCCCUUGGCGUAAUGGUAACGCGUCUCCCUCCUAAAGAGAAGACUGCGGGUUCGAGUCCCGUACGGAACG, the yeast fitness was determined as 0.84. Under GUUCCCUUGGCGUAAUGGUAACGCGUCUCCCUCCUAAGGAGAAGACUGCGGGUUCGAGUCUCGUACGGAGCG stands 0.554. For GUUCCCUUGGGGUUAUGGUAAUGCGUCUCCCUCCUAAGGAGAAAACUGCGGGUUAGAGUCCCAUACGGAACG, the yeast fitness is not above 0.5. Under GUUCCCUUGGCGUAAUGGUAACGCGUCUCUCUCCUAAGGAGAAGACUGCGGGUUCGAGGCACGUACGGAACG stands 0.575. Under GUUCCCUUGGCGUAAUGGUAACGGGUCUCCCUCUUAAGGAGAAGACUGCGGGCUGGAGUCCAGUACGGAUCG stands not above 0.5. With GUUCCCUUGGCGUAAUGGUAACGCGUCUCCCUCCUAAGGAGUAGACUGCGGGUUCGAGUCCCGUACGGAACG the figure was 0.739. On to GUUCCCUUGGCGUAAUGGUAACGCGUCUCCCUCCUAGGGAGAAGACUGCGGGUUCGAGUGCCGUUCGGAACG, for which the yeast fitness is not above 0.5. Under GUUCCCUUGGCGUAAUGGUAACGCGUCUCCCUCCUAAGGAGAAGACUGGGGGUUCGAGUCCCGUACGGAACG stands 0.776; under GUUCCCUUGGCGUAAUGGUAACGCGUCUCCCUGUUAAGGAGAAGACUGCGGGUUCGAGUCCCGAACGGAACG, 0.684.

The values are drawn from the RNAGym collection of RNA variant scans (doi:10.1126/science.aae0568).
